# In ChEMBL document CHEMBL3112527, “Quinoline-pyrimidine hybrids: synthesis, antiplasmodial activity, SAR, and mode of action studies” (J Med Chem, 2014):
# Active and inactive are the calls of the source. The rule behind the calls is not given here.
# Assays:
# [1] = system: Human alphaherpesvirus 2; experiment: Antiviral activity against HSV-2 G infected in HEL cells assessed as inhibition of virus-induced cytopathicity; type: functional, organism-based; settings: strain G
# Outline: (§1)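 Confluent monolayers (HEL, Vero, HeLa or CrFK, as applicable) were inoculated with 100 CCID50 of virus, with 1 CCID50 being the dose that infects 50% of cultures. Infection ran in the presence of varying compound concentrations. Inhibition of virus-induced cytopathicity was scored against infected cultures left untreated.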
# [2] = system: Human alphaherpesvirus 1; experiment: Antiviral activity against HSV-1 KOS infected in HEL cells assessed as inhibition of virus-induced cytopathicity; type: functional, organism-based; outline: as §1
# [3] = Solubility of the compound in octanol at pH 7.4 by HPLC analysis; type: physicochemical
# [4] = n-octanol-PBS buffer distribution coefficient, log D of the compound at pH 7.4 after 24 hrs by HPLC analysis; type: physicochemical
# [5] = Aqueous solubility of the compound in PBS buffer at pH 7.4 after 24 hrs by HPLC analysis; type: physicochemical; settings: pH 7.4, 24 h
# [6] = Selectivity index, ratio of CC50 for cat CRFK cells to IC50 for chloroquine-resistant asexual erythrocytic stage of Plasmodium falciparum Dd2; type: functional
# Outline: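 Ratio of CRFK CC50 (μM) to Dd2 IC50 […]. CC50 is the 50% cytotoxic concentration in feline kidney CRFK cells, measured as cell viability by colorimetric formazan-based MTS assay. Dd2 IC50 is from the parasite LDH growth-inhibition assay.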
# [7] = Cytotoxicity against cat CRFK cells assessed as cell viability by MTS assay; type: cell-based, Felis catus
# Outline: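 CRFK cells were exposed to varying sample concentrations. Cell viability was measured with the colorimetric formazan-based MTS assay, and the 50% cytotoxic concentration (CC50) was derived from it.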
# [8] = Cytotoxicity against human HeLa cells assessed as alteration of cell morphology by microscopic analysis; type: cell-based; settings: read-out: MIC
# Outline: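 Cells (Vero, HEL, MDCK or HeLa) were exposed to a range of sample concentrations. The value reported is the concentration required to cause a microscopically detectable alteration of normal cell morphology.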
# [9] = system: Plasmodium falciparum; experiment: Antiplasmodial activity against chloroquine-resistant asexual erythrocytic stage of Plasmodium falciparum Dd2 assessed as parasite growth inhibition by lactate dehydrogenase assay; type: functional, organism-based
# Outline: (§2)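 Parasite lactate dehydrogenase assay (modified Makler method). Samples held as 20 mg/mL stocks in DMSO, diluted on test day. Full dose-response: starting at 10 μg/mL, 2-fold serial dilution in complete medium over 10 concentrations down to 0.02 μg/mL. Chloroquine, artesunate and MMV390048 served as references. IC50 from nonlinear dose-response curve fitting; mean of three independent experiments.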
# [10] = system: Plasmodium falciparum; experiment: Antiplasmodial activity against chloroquine-sensitive asexual erythrocytic stage of Plasmodium falciparum D10 assessed as parasite growth inhibition by lactate dehydrogenase assay; type: functional, organism-based; outline: as §2
# [11] = system: Felid alphaherpesvirus 1; experiment: Antiviral activity against Feline herpesvirus infected in cat CRFK cells assessed as inhibition of virus-induced cytopathicity; type: functional, organism-based; outline: as §1
# [12] = system: Feline coronavirus; experiment: Antiviral activity against Feline coronavirus infected in cat CRFK cells assessed as inhibition of virus-induced cytopathicity; type: functional, organism-based; outline: as §1
# [13] = system: Human alphaherpesvirus 3; experiment: Antiviral activity against Varicella-zoster virus infected in HEL cells assessed as inhibition of virus-induced cytopathicity; type: functional, organism-based
# [14] = system: Human betaherpesvirus 5; experiment: Antiviral activity against Cytomegalovirus Davis infected in HEL cells assessed as inhibition of virus-induced cytopathicity; type: functional, organism-based
# [15] = system: Human betaherpesvirus 5; experiment: Antiviral activity against Cytomegalovirus AD169 infected in HEL cells assessed as inhibition of virus-induced cytopathicity; type: functional, organism-based
# [16] = system: Respiratory syncytial virus; experiment: Antiviral activity against Respiratory syncytial virus infected in human HeLa cells assessed as inhibition of virus-induced cytopathicity; type: functional, organism-based; outline: as §1
# [17] = system: Coxsackievirus B4; experiment: Antiviral activity against Coxsackievirus B4 infected in human HeLa cells assessed as inhibition of virus-induced cytopathicity; type: functional, organism-based; outline: as §1
# [18] = system: Influenza A virus H3N2; experiment: Antiviral activity against Influenza A virus H3N2 infected in MDCK cells assessed as inhibition of virus-induced cytopathicity; type: functional, organism-based
# Outline: (§3)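 Confluent monolayers in 96-well plates were inoculated with 100 CCID50 of virus in the presence of varying concentrations of compound. Read-out was inhibition of virus-induced cytopathicity, compared with untreated infected cultures. Cytotoxicity was judged microscopically or by MTT viability staining.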
# [19] = system: Vesicular stomatitis virus; experiment: Antiviral activity against Vesicular stomatitis virus infected in human HeLa cells assessed as inhibition of virus-induced cytopathicity; type: functional, organism-based; outline: as §3
# [20] = system: Influenza A virus; experiment: Antiviral activity against influenza A virus H1N1 infected in MDCK cells assessed as inhibition of virus-induced cytopathicity; type: functional, organism-based; outline: as §3
# [21] = system: Punta Toro virus; experiment: Antiviral activity against Punta Toro virus infected in African green monkey Vero cells assessed as inhibition of virus-induced cytopathicity; type: functional, organism-based; outline: as §1
# [22] = system: Coxsackievirus B4; experiment: Antiviral activity against Coxsackievirus B4 infected in African green monkey Vero cells assessed as inhibition of virus-induced cytopathicity; type: functional, organism-based; outline: as §1
# [23] = system: Sindbis virus; experiment: Antiviral activity against Sindbis virus infected in African green monkey Vero cells assessed as inhibition of virus-induced cytopathicity; type: functional, organism-based
# [24] = system: Mammalian orthoreovirus 1; experiment: Antiviral activity against Reovirus 1 infected in African green monkey Vero cells assessed as inhibition of virus-induced cytopathicity; type: functional, organism-based; outline: as §1
# [25] = system: Human respirovirus 3; experiment: Antiviral activity against parainfluenza virus 3 infected in African green monkey Vero cells assessed as inhibition of virus-induced cytopathicity; type: functional, organism-based; outline: as §1
# [26] = system: Human alphaherpesvirus 1; experiment: Antiviral activity against thymidine kinase-negative acyclovir-resistant HSV-1 KOS infected in HEL cells assessed as inhibition of virus-induced cytopathicity; type: functional, organism-based; outline: as §3
# [27] = system: Vesicular stomatitis virus; experiment: Antiviral activity against Vesicular stomatitis virus infected in HEL cells assessed as inhibition of virus-induced cytopathicity; type: functional, organism-based; outline: as §3
# [28] = system: Vaccinia virus; experiment: Antiviral activity against Vaccinia virus infected in HEL cells assessed as inhibition of virus-induced cytopathicity; type: functional, organism-based; settings: Orthopoxvirus vaccinia; outline: as §3
Compound,inhibition [1],inhibition [2],solubility [3],logD at 24 h [4],solubility [5],Ratio CC50/IC50 [6],CC50 [7],MCC [8],IC50 [9],IC50 [10],inhibition [11],inhibition [12],inhibition [13],inhibition [14],inhibition [15],inhibition [16],inhibition [17],inhibition [18],inhibition [19],inhibition [20],other results
Clc1ccc2c(NCCCNc3nccc(N4CCNCC4)n3)ccnc2c1,inactive,inactive,0.75 µM,0.102,0.6 µM,36,74000 nM,100 µM,2000 nM,113 nM,inactive,inactive,inactive,inactive,inactive,inactive,inactive,inactive,inactive,inactive,inhibition [21]: inactive; inhibition [22]: inactive; inhibition [23]: inactive; inhibition [24]: inactive; inhibition [25]: inactive; inhibition [26]: inactive; inhibition [27]: inactive; inhibition [28]: inactive
Clc1ccc2c(NCCCNc3nccc(N4CCCC4)n3)ccnc2c1,inactive,inactive,1.25 µM,0.756,0.22 µM,327,49000 nM,100 µM,151 nM,28.7 nM,inactive,inactive,inactive,inactive,inactive,inactive,inactive,inactive,inactive,inactive,inhibition [21]: inactive; inhibition [22]: inactive; inhibition [23]: inactive; inhibition [24]: inactive; inhibition [25]: inactive; inhibition [26]: inactive; inhibition [27]: inactive; inhibition [28]: inactive
Clc1ccc2c(NCCCNc3nccc(N4CCOCC4)n3)ccnc2c1,inactive,inactive,0.95 µM,0.257,0.53 µM,>632,> 100000 nM,> 100 µM,158 nM,55 nM,inactive,inactive,inactive,inactive,inactive,inactive,inactive,inactive,inactive,inactive,inhibition [21]: inactive; inhibition [22]: inactive; inhibition [23]: inactive; inhibition [24]: inactive; inhibition [25]: inactive; inhibition [26]: inactive; inhibition [27]: inactive; inhibition [28]: inactive
Clc1ccc2c(NCCCCNc3nccc(Cl)n3)ccnc2c1,inactive,inactive,3.86 µM,0.742,0.7 µM,>518,> 100000 nM,100 µM,193 nM,179 nM,inactive,inactive,inactive,inactive,inactive,inactive,inactive,inactive,inactive,inactive,inhibition [21]: inactive; inhibition [22]: inactive; inhibition [23]: inactive; inhibition [24]: inactive; inhibition [25]: inactive; inhibition [26]: inactive; inhibition [27]: inactive; inhibition [28]: inactive
